According to ChEMBL document CHEMBL1134409, “Design, synthesis, and discovery of a novel CCR1 antagonist” (J Med Chem, 2001):

Legend:
[1] = target: T1, C-C chemokine receptor type 1 (Mus musculus, UniProt P51675); experiment: Inhibitory activity against [125I]-MIP-1 alpha binding to mouse CCR1 receptors.
T1 sequence (P51675 whole entry): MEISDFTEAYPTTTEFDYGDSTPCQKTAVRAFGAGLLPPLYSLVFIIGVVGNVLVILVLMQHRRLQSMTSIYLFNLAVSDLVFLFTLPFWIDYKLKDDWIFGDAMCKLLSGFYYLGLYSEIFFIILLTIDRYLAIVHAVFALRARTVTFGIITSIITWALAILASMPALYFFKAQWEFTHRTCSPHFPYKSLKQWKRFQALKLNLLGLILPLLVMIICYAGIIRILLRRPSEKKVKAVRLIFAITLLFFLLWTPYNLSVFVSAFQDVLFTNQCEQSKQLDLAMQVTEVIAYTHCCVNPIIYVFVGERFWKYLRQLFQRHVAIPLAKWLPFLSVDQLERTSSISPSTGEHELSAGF
Outline: (§1)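 Whole-cell binding. CHO cells transfected with the CCR receptor were detached with PBS(-) containing 2 mM EDTA and resuspended in Krebs-Ringer phosphate buffer with 0.1% BSA and 0.1% glucose. 1 × 10^5 cells were incubated with 50 pM 125I-chemokine plus antagonist for 1 h at 37 °C to reach equilibrium. Nonspecific binding was taken with 100 nM unlabeled chemokine. Ice-cold buffer was then added.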

[2] = target: T2, C-C chemokine receptor type 1 (Homo sapiens, UniProt P32246); experiment: Inhibitory activity against [125I]-MIP-1 alpha binding to human CCR1 receptors.; outline: as §1
T2 sequence (P32246 whole entry): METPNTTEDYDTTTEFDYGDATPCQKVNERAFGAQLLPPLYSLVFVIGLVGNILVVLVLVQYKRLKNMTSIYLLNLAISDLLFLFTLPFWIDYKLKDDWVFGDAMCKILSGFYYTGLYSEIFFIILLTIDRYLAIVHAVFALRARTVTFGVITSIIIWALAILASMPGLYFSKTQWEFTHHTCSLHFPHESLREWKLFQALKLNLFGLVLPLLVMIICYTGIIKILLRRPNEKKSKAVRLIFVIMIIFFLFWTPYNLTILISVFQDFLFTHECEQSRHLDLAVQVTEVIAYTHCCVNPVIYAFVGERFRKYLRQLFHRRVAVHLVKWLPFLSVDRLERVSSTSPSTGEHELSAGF

[3] = target: T1, C-C chemokine receptor type 1; experiment: Inhibitory activity against 125 I -MIP-1 alpha binding to mouse CCR1 receptors
Outline: (§2)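 CCR-transfected CHO cells, detached with PBS(-)/2 mM EDTA, in Krebs-Ringer phosphate buffer with 0.1% BSA and 0.1% glucose. 1×10^5 cells incubated with 50 pM 125I-chemokine plus antagonist, 1 h at 37 °C to equilibrium. Nonspecific binding measured with 100 nM unlabeled chemokine. Reaction stopped with ice-cold binding buffer.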

[4] = target: C-C chemokine receptor type 2 (Homo sapiens, UniProt P41597); experiment: Inhibitory activity in human CCR2b receptor
Sequence of C-C chemokine receptor type 2 (P41597 whole entry): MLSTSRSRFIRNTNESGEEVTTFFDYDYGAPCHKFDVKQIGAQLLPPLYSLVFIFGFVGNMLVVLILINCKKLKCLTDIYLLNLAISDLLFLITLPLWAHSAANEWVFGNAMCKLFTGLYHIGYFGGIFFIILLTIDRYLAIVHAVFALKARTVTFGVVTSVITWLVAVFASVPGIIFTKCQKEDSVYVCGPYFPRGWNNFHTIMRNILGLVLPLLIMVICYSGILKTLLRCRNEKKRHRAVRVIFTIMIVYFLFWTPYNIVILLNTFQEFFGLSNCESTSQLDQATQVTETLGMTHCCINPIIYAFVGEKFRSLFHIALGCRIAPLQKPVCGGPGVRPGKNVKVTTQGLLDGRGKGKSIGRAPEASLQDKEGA

[5] = Inhibitory activity of I-interleukin-8-binding to human neutrophil at human CXCR1,2 receptor
Outline: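 125I-interleukin-8 binding to human neutrophil membranes.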

[6] = target: T3, C-C chemokine receptor type 3 (Homo sapiens, UniProt P51677); experiment: Inhibitory activity against I-Eotaxin binding to human CCR3 receptors; outline: as §2
T3 sequence (P51677 whole entry): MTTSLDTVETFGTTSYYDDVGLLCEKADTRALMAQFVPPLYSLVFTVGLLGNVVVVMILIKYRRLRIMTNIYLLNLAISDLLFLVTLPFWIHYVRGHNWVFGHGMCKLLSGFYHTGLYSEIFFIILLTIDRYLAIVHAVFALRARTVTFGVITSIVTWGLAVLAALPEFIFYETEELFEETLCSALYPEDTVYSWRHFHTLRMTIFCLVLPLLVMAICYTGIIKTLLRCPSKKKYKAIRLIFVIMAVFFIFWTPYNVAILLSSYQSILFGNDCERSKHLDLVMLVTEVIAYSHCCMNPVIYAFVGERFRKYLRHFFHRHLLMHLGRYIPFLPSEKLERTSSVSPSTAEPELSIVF

[7] = target: T2, C-C chemokine receptor type 1; experiment: Inhibitory activity against MIP-1 alpha- induced [Ca2+] response in U937 cells expressing human CCR1 receptor; format: functional, cell-based, U-937
Outline: (§3)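 U937 cells transfected with the CCR receptor were loaded with 1 µM Fura-2 AM for 30 min at 37 °C and washed twice. They were resuspended at 1 × 10^6 cells/mL in Krebs-Henseleit-HEPES with 0.1% BSA. The stirred cuvette suspension was read at 37 °C for chemokine-induced fluorescence change, with excitation at 340 and 380 nm and emission at 510 nm.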

[8] = target: T4, C-C chemokine receptor type 4 (Homo sapiens, UniProt P51679); experiment: Inhibitory activity against […] induced increase in intracellular [Ca2+] in KU812 cells expressing human CCR4 receptor; format: functional, cell-based
T4 sequence (P51679 whole entry): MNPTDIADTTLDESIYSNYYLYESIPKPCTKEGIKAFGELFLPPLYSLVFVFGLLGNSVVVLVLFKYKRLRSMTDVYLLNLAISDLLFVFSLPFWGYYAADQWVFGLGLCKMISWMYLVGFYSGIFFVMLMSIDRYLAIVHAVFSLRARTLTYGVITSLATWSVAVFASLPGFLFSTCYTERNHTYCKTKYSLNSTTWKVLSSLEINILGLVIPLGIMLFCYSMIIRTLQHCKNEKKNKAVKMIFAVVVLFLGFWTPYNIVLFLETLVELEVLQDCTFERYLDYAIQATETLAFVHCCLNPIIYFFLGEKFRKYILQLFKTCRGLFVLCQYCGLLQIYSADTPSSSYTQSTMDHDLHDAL
Outline: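 Calcium rise evoked by TARC in KU812 cells.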

[9] = target: T5, Probable C-C chemokine receptor type 3 (Mus musculus, UniProt P51678); experiment: Inhibitory activity against I-Eotaxin alpha binding to mouse CCR3 receptors; outline: as §1
T5 sequence (P51678 whole entry): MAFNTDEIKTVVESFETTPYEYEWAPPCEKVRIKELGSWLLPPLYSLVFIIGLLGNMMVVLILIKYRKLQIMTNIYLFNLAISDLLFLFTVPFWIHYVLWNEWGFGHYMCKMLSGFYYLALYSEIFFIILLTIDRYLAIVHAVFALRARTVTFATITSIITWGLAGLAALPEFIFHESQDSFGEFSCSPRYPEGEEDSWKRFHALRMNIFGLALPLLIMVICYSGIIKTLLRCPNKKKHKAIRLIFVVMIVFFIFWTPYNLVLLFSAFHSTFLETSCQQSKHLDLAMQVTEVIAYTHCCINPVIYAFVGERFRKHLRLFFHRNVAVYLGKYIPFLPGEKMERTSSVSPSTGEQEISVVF

[10] = Inhibitory activity of Fractalkine-induced increase in [Ca2+] Conc. in HEL cells at human CX3CR1 receptor; format: functional, cell-based
Outline: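 Calcium rise evoked by fractalkine in HEL cells.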

[11] = target: T3, C-C chemokine receptor type 3; experiment: Inhibitory activity against I-Eotaxin induced [Ca2+] response in human CCR3 receptor; format: functional
Outline: (§4)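 Calcium flux in U937 cells transfected with CCR receptors, loaded with 1 µM Fura-2 AM for 30 min at 37 °C, washed twice and resuspended at 1×10^6 cells/mL in Krebs-Henseleit-Hepes buffer with 0.1% BSA. Stirred cuvette fluorescence read at 37 °C, excitation 340 and 380 nm, emission 510 nm, after chemokine stimulation.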

[12] = target: T5, Probable C-C chemokine receptor type 3; experiment: Inhibitory activity against I-Eotaxin induced [Ca2+] response in mouse CCR3 receptor; format: functional; outline: as §3
[13] = target: T1, C-C chemokine receptor type 1; experiment: inhibitory activity against MIP-1 alpha- induced [Ca2+] response in U937 cells expressing mouse CCR1 receptor; format: functional, cell-based, U-937; outline: as §4
[14] = target: C-C chemokine receptor type 5 (Homo sapiens, UniProt P51681); experiment: Inhibition of RANTES binding to C-C chemokine receptor type 5
Sequence of C-C chemokine receptor type 5 (P51681 whole entry): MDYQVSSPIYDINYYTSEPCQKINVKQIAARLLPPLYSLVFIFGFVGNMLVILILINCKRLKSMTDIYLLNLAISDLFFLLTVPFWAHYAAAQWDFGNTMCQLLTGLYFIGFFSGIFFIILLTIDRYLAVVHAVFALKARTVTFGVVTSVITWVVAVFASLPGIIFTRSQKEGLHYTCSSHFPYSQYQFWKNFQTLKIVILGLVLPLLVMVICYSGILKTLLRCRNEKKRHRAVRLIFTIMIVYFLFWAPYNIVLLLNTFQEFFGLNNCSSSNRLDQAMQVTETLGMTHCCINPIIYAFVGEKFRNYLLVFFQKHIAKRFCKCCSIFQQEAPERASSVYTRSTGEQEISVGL
Outline: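 CCR5 binding was done on membranes, following the kit manufacturer's instructions.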

IC50 [1] | IC50 [2] | Compound | other results
660 nM | – | CC[N+]1(CC2CCCCCCC2)CCC(NC(=O)C2c3ccccc3Oc3ccccc32)CC1 (stereo not given) | –
> 10000 nM | 800 nM | O=C(NC1CCN(CC2CCCCCCCCC2)CC1)C1c2ccccc2Oc2ccccc21 | –
> 10000 nM | 1100 nM | O=C(NC1CCN(CC2CCCCCCC2)CC1)C(c1ccccc1)c1ccccc1 | –
> 10000 nM | > 10000 nM | O=C(NC1CCN(CC2CCCCCCC2)CC1)c1c2ccccc2cc2ccccc12 | –
> 10000 nM | > 10000 nM | O=C(NC1CCN(Cc2ccccc2)CC1)C1c2ccccc2Oc2ccccc21 | –
> 10000 nM | 1800 nM | C[N+]1(CC2CCCCCCC2)CCC(NC(=O)c2c3ccccc3cc3ccccc23)CC1 (stereo not given) | –
12 nM | 1.9 nM | CC[N+]1(C/C2=C/CCCCCC2)CCC(NC(=O)C2c3cc(Br)ccc3Oc3ccc(Br)cc32)CC1 (stereo not given) | –
350 nM | 2.5 nM | C[N+]1(C/C2=C/CCCCCC2)CCC(NC(=O)C2c3ccccc3Oc3ccccc32)CC1 (stereo not given) | –
> 10000 nM | 5100 nM | O=C(NC1CCN(CC2CCCCCCC2)CC1)C1c2cc(Br)ccc2Oc2ccc(Br)cc21 | –
380 nM | 5 nM | CCCC[N+]1(CC2CCCCCCC2)CCC(NC(=O)C2c3ccccc3Oc3ccccc32)CC1 (stereo not given) | –
> 10000 nM | > 10000 nM | O=C(NC1CCN(Cc2ccc3ccccc3c2)CC1)C1c2ccccc2Oc2ccccc21 | –
270 nM | 2.8 nM | CCC[N+]1(C/C2=C/CCCCCC2)CCC(NC(=O)C2c3ccccc3Oc3ccccc32)CC1 (stereo not given) | –
> 10000 nM | 140 nM | O=C(NC1CCN(CC2CCCCCCC2)CC1)C1c2ccccc2Oc2ccccc21 | –
670 nM | 9.7 nM | C=CC[N+]1(CC2CCCCCCC2)CCC(NC(=O)C2c3ccccc3Oc3ccccc32)CC1 (stereo not given) | –
240 nM | – | C[N+]1(CC2CCCCCCC2)CCC(NC(=O)C2c3cc(Br)ccc3Oc3ccc(Br)cc32)CC1 (stereo not given) | –
590 nM | 51 nM | O=C(NC1CCN(C/C2=C/CCCCCC2)CC1)C1c2ccccc2Oc2ccccc21 | –

IC50 [1] | IC50 [2] | Compound | other results
> 10000 nM | > 10000 nM | O=C(NC1CCN(CC2CCCCCCC2)CC1)C1c2cc(Cl)ccc2Oc2ccc(Cl)cc21 | –
140 nM | 3.3 nM | CC[N+]1(CC2CCCCCCC2)CCC(NC(=O)C2c3cc(Br)ccc3Oc3ccc(Br)cc32)CC1 (stereo not given) | –
2500 nM | 150 nM | O=C(NC1CCN(C/C2=C/CCCCCC2)CC1)C1c2cc(Br)ccc2Oc2ccc(Br)cc21 | –
1300 nM | 370 nM | O=C(NC1CC[N+](Cc2ccccc2)(CC2CCCCCCC2)CC1)C1c2ccccc2Oc2ccccc21 (stereo not given) | –
270 nM | 3.6 nM | CCC[N+]1(CC2CCCCCCC2)CCC(NC(=O)C2c3ccccc3Oc3ccccc32)CC1 (stereo not given) | –
1900 nM | 240 nM | O=C(NC1CCN(C/C2=C/CCCCCC2)CC1)C1c2cc(Cl)ccc2Oc2ccc(Cl)cc21 | –
> 10000 nM | 800 nM | C[N+]1(CC2CCCCCCC2)CCC(NC(=O)C(c2ccccc2)c2ccccc2)CC1 (stereo not given) | –
710 nM | 17 nM | C[N+]1(CC2CCCCCCC2)CCC(NC(=O)C2c3cc(Cl)ccc3Oc3ccc(Cl)cc32)CC1 (stereo not given) | –
> 10000 nM | 200 nM | O=C(NC1CCN(CC2CCCCC2)CC1)C1c2ccccc2Oc2ccccc21 | –
2100 nM | 14 nM | C[N+]1(CC2CCCCCCC2)CCC(NC(=O)C2c3ccccc3Oc3ccccc32)CC1 (stereo not given) | –
> 10000 nM | 510 nM | CCCCCCN1CCC(NC(=O)C2c3ccccc3Oc3ccccc32)CC1 | –
63 nM | 2 nM | CC[N+]1(C/C2=C/CCCCCC2)CCC(NC(=O)C2c3ccccc3Oc3ccccc32)CC1 (stereo not given) | –
140 nM | 3.1 nM | CCC[N+]1(CC2CCCCCCC2)CCC(NC(=O)C2c3cc(Br)ccc3Oc3ccc(Br)cc32)CC1 (stereo not given) | –
12 nM | 1.2 nM | CC[N+]1(C/C2=C/CCCCCC2)CCC(NC(=O)C2c3cc(Cl)ccc3Oc3ccc(Cl)cc32)CC1 (stereo in doubt; 2q) | –
5.8 nM | 0.9 nM | CC[N+]1(C/C2=C/CCCCCC2)CCC(NC(=O)C2c3cc(Cl)ccc3Oc3ccc(Cl)cc32)CC1 (stereo in doubt; 2q-1) | IC50 [3]: 5.8 nM; IC50 [4]: > 1000 nM; IC50 [5]: > 1000 nM; IC50 [6]: 0.58 nM; IC50 [7]: 0.73 nM; IC50 [8]: > 10000 nM; IC50 [9]: 460 nM; IC50 [10]: > 10000 nM; IC50 [11]: 6.1 nM; IC50 [12]: 360 nM; IC50 [13]: 21 nM; IC50 [14]: > 1000 nM
740 nM | 47 nM | CC[N+]1(C/C2=C/CCCCCC2)CCC(NC(=O)C2c3cc(Cl)ccc3Oc3ccc(Cl)cc32)CC1 (stereo in doubt; 2q-2) | –

Compound | IC50 [1] | IC50 [2] | other results
O=C(NC1CCN(CC2CCCCCCC2)CC1)C(O)(c1ccccc1)c1ccccc1 | > 10000 nM | 1600 nM | –
C[N+]1(CC2CCCCCCC2)CCC(NC(=O)C(O)(c2ccccc2)c2ccccc2)CC1 (stereo not given) | > 10000 nM | 2100 nM | –
N#CC(CCCN1CCC(O)(c2ccc(Cl)cc2)CC1)(c1ccccc1)c1ccccc1 [BERLEX COMPOUND] | 5000 nM | 48 nM | –
